Measurements reported in ChEMBL document CHEMBL4184227, “Surrogating and redirection of pyrazolo[1,5-a]pyrimidin-7(4H)-one core, a novel class of potent and selective DPP-4 inhibitors” (Bioorg Med Chem, 2018).

How the values were obtained:
Dipeptidyl peptidase 9 = Dipeptidyl peptidase 9 (Homo sapiens, UniProt Q86TI2); test: Inhibition of recombinant human DPP9 using H-Gly-Pro-AMC as substrate measured after 10 mins by fluorescence assay
Method in brief: (§1)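 Recombinant human DPP-8 or DPP-9 in 100 mM Tris-HCl, 100 mM NaCl, pH 7.8 was combined with inhibitor and H-Gly-Pro-AMC substrate (303 final). The mixture was incubated at 37 °C for 10 min, then fluorescence was read at ex 380/em 460 nm; values are means of three experiments.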

Dipeptidyl peptidase 8 = Dipeptidyl peptidase 8 (Homo sapiens, UniProt Q6V1X1); test: Inhibition of recombinant human DPP8 using H-Gly-Pro-AMC as substrate measured after 10 mins by fluorescence assay; method in brief: as §1
Dipeptidyl peptidase 8, sequence (Q6V1X1 whole entry): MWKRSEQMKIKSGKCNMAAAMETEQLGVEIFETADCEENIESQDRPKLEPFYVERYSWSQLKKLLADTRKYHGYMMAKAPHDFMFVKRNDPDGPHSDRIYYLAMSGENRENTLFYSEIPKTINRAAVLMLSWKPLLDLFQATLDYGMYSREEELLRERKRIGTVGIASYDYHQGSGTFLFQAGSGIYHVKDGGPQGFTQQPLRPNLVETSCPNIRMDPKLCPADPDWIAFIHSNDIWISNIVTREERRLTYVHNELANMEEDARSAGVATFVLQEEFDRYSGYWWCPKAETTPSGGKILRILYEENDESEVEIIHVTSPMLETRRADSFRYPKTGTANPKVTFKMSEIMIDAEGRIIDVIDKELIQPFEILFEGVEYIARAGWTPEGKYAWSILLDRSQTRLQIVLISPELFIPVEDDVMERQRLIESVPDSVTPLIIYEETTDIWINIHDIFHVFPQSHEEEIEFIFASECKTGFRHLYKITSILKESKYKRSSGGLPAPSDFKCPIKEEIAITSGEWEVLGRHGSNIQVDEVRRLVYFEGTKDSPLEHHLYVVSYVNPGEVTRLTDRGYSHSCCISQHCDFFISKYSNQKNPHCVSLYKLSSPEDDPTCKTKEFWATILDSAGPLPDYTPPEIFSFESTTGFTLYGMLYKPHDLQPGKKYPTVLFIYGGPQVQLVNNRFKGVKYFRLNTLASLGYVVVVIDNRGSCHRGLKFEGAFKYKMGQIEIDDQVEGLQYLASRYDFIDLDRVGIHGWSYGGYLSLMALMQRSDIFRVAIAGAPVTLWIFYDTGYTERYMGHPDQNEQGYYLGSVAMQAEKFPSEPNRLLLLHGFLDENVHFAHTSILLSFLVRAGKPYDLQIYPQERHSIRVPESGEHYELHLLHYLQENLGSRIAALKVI

HepG2 [1] = test: Cytotoxicity against human HepG2 cells assessed as reduction in cell viability after 48 hrs by MTT assay; assay type: cell-based; conditions: hepg2, 48 h
Method in brief: (§2)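 HepG2 cells in DMEM were exposed to compound in DMSO at 1–100 μM final, or DMSO alone as negative control, for 48 h. MTT (5 mg/ml, 20 µL) was then added for 6 h, the supernatant removed and the formazan dissolved in DMSO. Absorbance was read at 490 nm; viability is expressed versus control; mean ± SD, n=3.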

HepG2 [2] = test: Cytotoxicity against human HepG2 cells assessed as reduction in cell viability at 100 uM after 48 hrs by MTT assay; assay type: cell-based; conditions: hepg2, 48 h; method in brief: as §2
Mus musculus [3] = test: Antidiabetic activity in ip dosed C57BL/6 mouse as reduction in blood glucose level administered as single dose pretreated for 30 mins followed by dextrose-challenge measured up to 2 hrs by IPGTT; assay type: functional, organism-based
Method in brief: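 Diabetic male mice (strain given as C57BL/6 and as BALB/c) received a single intraperitoneal dose of 1, 5 or 10 mg/kg, or saline as control, 30 min before an injected dextrose challenge (2 g/kg). Blood glucose was read at 0, 0.5, 1, 1.5 and 2 h, and glucose AUC was computed over 0–120 min; mean ± SD, n = 4.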

[4] = Cytotoxicity against human HepG2 cells assessed as cell viability at 100 uM after 48 hrs by MTT assay relative to control; assay type: cell-based; conditions: read-out: Activity; method in brief: as §2
Mus musculus [5] = organism: Mus musculus; test: animal or person; conditions: C57BL/6, ip, read-out: MED

Dipeptidyl peptidase 9, sequence (Q86TI2 whole entry): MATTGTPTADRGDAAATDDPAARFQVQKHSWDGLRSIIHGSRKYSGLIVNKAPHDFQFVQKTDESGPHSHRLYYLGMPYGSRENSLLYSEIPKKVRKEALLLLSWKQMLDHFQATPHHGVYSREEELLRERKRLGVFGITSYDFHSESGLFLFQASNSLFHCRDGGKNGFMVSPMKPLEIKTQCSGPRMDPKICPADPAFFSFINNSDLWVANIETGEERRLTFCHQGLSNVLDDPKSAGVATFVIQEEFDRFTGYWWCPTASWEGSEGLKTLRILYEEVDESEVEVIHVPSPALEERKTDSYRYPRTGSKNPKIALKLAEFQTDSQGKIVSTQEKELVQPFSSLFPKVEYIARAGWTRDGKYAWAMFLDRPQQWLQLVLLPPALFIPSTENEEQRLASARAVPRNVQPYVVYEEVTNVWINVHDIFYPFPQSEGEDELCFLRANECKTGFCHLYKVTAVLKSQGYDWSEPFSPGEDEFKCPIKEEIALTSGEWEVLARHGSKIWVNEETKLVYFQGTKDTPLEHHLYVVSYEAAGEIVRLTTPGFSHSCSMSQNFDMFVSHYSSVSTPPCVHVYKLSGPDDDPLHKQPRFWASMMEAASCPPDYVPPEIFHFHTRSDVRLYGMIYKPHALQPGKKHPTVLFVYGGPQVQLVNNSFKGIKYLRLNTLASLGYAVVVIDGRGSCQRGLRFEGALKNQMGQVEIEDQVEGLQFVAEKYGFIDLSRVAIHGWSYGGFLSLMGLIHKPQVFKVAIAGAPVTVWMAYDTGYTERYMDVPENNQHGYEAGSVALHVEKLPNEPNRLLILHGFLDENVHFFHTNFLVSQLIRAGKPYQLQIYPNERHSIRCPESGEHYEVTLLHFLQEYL

Row | IC50 (Dipeptidyl peptidase 9) [µM] | IC50 (Dipeptidyl peptidase 8) [µM] | SMILES | Activity (HepG2 [1]) | Activity (HepG2 [2]) | Activity (Mus musculus [3]) | viability at 48 h, 100 µM [4] [%] | minimal effective dose (Mus musculus [5]) [mg/kg]
1 | > 100 | > 100 | Cc1ccc(Cn2c(N3CCC[C@@H](N)C3)cc(=O)n3nccc23)cc1 |  |  |  |  | 
2 | > 100 | > 100 | O=c1cc(N2CCNCC2)n(Cc2ccccc2[N+](=O)[O-])c2ccnn12 |  |  |  |  | 
3 | > 100 | > 100 | O=c1cc(N2CCNCC2)n(Cc2ccccc2)c2ccnn12 |  |  |  |  | 
4 | > 100 | > 100 | N#Cc1ccccc1Cc1c(Cl)nc2ccnn2c1N1CCC[C@@H](N)C1 | Dose-dependent effect | Toxic |  |  | 
5 | > 100 | > 100 | Cc1ccc(Cn2c(N3CCNCC3)cc(=O)n3nccc23)cc1 |  |  |  |  | 
6 | > 100 | > 100 | N#Cc1ccccc1Cn1c(N2CCC[C@@H](N)C2)cc(=O)n2nccc12 |  |  |  |  | 

Row | SMILES | IC50 (Dipeptidyl peptidase 9) [µM] | IC50 (Dipeptidyl peptidase 8) [µM] | Activity (HepG2 [1]) | Activity (HepG2 [2]) | Activity (Mus musculus [3]) | viability at 48 h, 100 µM [4] [%] | minimal effective dose (Mus musculus [5]) [mg/kg]
7 | N#Cc1ccccc1Cn1c(N2CCNCC2)cc(=O)n2nccc12 | > 100 | > 100 | Dose-dependent effect |  | Dose-dependent effect | > 60 | 1
